# Compound activity from PubChem.
# Most compounds without a hit are left out; they make up all but 3% or so of the library.
# 5HT1a antag: blocks the human serotonin 5-HT1a receptor; P08908; CHO 5-HT1a Ga15 NFAT-bla reporter, antagonist mode; inhibition, % at 10 µM; 62,000 tested, 0.68% active;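 active = inhibition above the mean of all tested compounds plus 3 SD, cut at about 43% in these data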;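 note: receptor stimulated by 5-CT agonist at 100 nM near EC80; beta-lactamase reporter measured by ratiometric fluorescence of a cleavable substrate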
# S1P1 ag pot: agonists and agonism potentiators of human S1P1 receptor; P21453; activation, % at 9.5 µM; AID 449; S1P1 CRE-bla cells, forskolin, beta-lactamase FRET, potentiator mode; S1P1 agonist co-added at EC20, 2 nM; 100% = saturating reference agonist, 0% = basal; 56,000 tested, 0.57% active;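 active = activation above a cutoff set at the mean activation of all tested compounds plus 3 SD, cut at about 54% in these data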;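 note: forskolin at 4 µM as EC80 and the EC20 agonist is SEW2871; 100% = SEW2871 at its EC100 plus forskolin at EC80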
# S1P3 agonist: S1P3 (human) receptor agonism; Q99500; S1P3 NFAT-BLA reporter cells, FRET ratio; relative to 1 µM S1P, basal subtracted; activation, % at 4.5 µM; 60,000 tested, 0.1% active;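 active = activation above the screen-wide mean plus 3 SD, cut at about 4.5% in these data, passing the limit was not always enough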
#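 Benchmarks: high control 1 µM S1P / System: stable CHO line with human S1P3, Gα16, NFAT-BLA reporter / Dosing: single compound concentration, 4.5 µM final / Timing: 4 h compound at 37 °C, 2 h substrate at RT / Measured by: FRET β-lactamase substrate fluorescence, excitation 405 nm, 460/535 nm emission ratio, background-subtracted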
# HTR1E antagonist: antagonists of human 5-HT1E serotonin receptor. 65,000 tested, 0.99% active. inhibition, % at 6 µM. AID 571. CHO 5-HT1E Ga15 NFAT-bla reporter, FRET, antagonist. P28566;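 active = inhibition above a set limit, the mean inhibition across every tested compound plus 3 SD, cut at about 29% in these data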;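 note: signal is the 460 over 535 nm emission ratio of beta-lactamase substrate; 0% = agonist plus DMSO wells and 100% = wells without agonist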
# Target sequence (P28566 whole entry, looked up): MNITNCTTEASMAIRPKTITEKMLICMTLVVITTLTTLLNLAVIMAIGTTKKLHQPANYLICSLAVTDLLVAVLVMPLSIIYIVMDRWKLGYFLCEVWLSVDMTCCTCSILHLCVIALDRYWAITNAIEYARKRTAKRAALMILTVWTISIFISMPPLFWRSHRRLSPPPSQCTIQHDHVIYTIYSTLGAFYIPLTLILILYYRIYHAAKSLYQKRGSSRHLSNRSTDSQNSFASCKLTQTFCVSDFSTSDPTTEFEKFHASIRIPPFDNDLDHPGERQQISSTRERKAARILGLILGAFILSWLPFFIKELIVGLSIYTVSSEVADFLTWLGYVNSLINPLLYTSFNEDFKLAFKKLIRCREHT
# HTR1A agonist: activates the human 5-HT1a serotonin receptor; P08908; CHO 5-HT1a Ga15 NFAT-bla reporter, FRET ratio; 0% basal, 100% maximal reference agonist; activation, % at 10 µM; 65,000 tested, 0.56% active; AID 567;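 active = activation above the screen-wide mean activation plus 3 SD, cut at about 19% in these data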;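 note: 0% = DMSO wells and 100% = 5-CT at EC100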
# 5HT1E ag: agonists of human 5-HT1E serotonin receptor; P28566; CHO 5-HT1E Ga15 NFAT-bla reporter, FRET; 0% DMSO wells, 100% control agonist wells; activation, % at 6 µM; 65,000 tested, 0.69% active; AID 574;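 active = activation above a set limit, the screen-wide mean activation plus 3 SD, cut at about 8.5% in these data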;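 note: 100% = positive control agonist at 1 µM giving full maximal response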
# * hit, by the source's call; x = not tested or not shown.
SMILES,5HT1a antag,S1P1 ag pot,S1P3 agonist,HTR1E antagonist,HTR1A agonist,5HT1E ag
Cc1ccccc1C(=O)Nc1ccc2c(c1)OCO2,7,-12,0,-1,-4,0
COc1ccc(OC)c(NC(=O)CSc2nnnn2-c2ccc3c(c2)OCO3)c1,44*,-22,-1,-6,0,0
CCCN(C#N)c1nc(NCC)nc(NC(C)C)n1,8,-26,0,29*,-1,1
Oc1ccccc1-c1cc(-c2ccccc2Cl)[nH]n1,24,17,-1,-4,-5,1
CC1(C)Cc2c(c(N3CCCC3)nc3sc4c(N5CCN(CCO)CC5)ncnc4c23)CO1,-6,x,x,41*,6,1
CN(C)CC(C(=O)c1ccccc1)c1ccccc1 (configuration not stated),76*,82,-1,74*,-5,0
c1ccc(CCn2nnnc2C(c2cccnc2)N2CCN(c3nc4ccccc4s3)CC2)cc1 (configuration not stated),18,-12,0,2,2,1
Cc1cc(C)c(NC(=O)CSc2nc3c(c(=O)n2C)SC(C)C3)c(C)c1 (configuration not stated),13,31,-1,-23,-1,2
CCN(CC)C(=O)CSc1nc2ccccc2c(=O)n1CC1CCCCC1,x,25,-7,37*,4,0
Cc1cc(NC(=O)c2oc3ccccc3c2C)ccc1-n1cnnn1,6,79,-2,-5,1,0
CCOC(=O)c1c(N)c(C#N)cn1-c1ccccc1,-5,-14,0,6,-2,0
Cn1c(=O)c2c(ncn2CC(=O)Nc2cc(Cl)c(Cl)cc2Cl)n(C)c1=O,-3,3,-1,2,-6,0
COc1ccc(C2=CC(c3ccc(Cl)cc3)n3cnnc3N2)cc1OC (configuration not stated),40,x,x,35*,-7,-1
CCCCCn1c(NCc2ccco2)nc2ccccc21,19,-12,0,17,-1,22*
COC(=O)CC(=O)Cc1nc(N)nc(Nc2ccc(C)c(C)c2)n1,x,6,-3,4,-3,52*
COc1cccc(CNCc2ccccn2)c1OC,-10,-13,-1,2,-1,11*
CC1=C(C)CS(=O)N(S(=O)(=O)c2ccc(Cl)cc2)C1 (configuration not stated),47*,19,-1,-1,-4,0
O=C(Cn1cc2c(n1)CCCC2)Nc1cc(-c2cccc(Cl)c2)no1,0,-36,1,-7,0,0
O=C(O)CCCC(=O)NCCCCc1ccccc1,4,-13,-2,0,-5,0
O=C(Nc1nc(=O)c2ccccc2s1)c1ccccc1,x,-7,-3,3,0,0
Cc1cc2oc3c(c(=O)c2cc1C)C(c1ccc(C(C)C)cc1)N(CCCN1CCOCC1)C3=O (configuration not stated),-2,-5,-1,4,3,2
Cc1sc2nc(SCC(=O)c3cc(C)n(CC4CCCO4)c3C)n(C(C)C)c(=O)c2c1C (configuration not stated),-35,-21,1,2,4,1
CCOC(=O)Cc1cn2c(=O)cc(CSCC(=O)Nc3ccc(C)c(C)c3)nc2s1,2,5,0,1,-1,5
COc1ccc(N2CCN(C(c3ccccc3)c3sc4nc(C)nn4c3O)CC2)cc1 (configuration not stated),-9,5,-1,3,-3,0
O=S(=O)(c1ccc2oc(-c3ccncc3)nc2c1)c1ccc2oc(-c3ccncc3)nc2c1,-16,-16,0,-14,27*,1
SMILES,5HT1a antag,S1P1 ag pot,S1P3 agonist,HTR1E antagonist,HTR1A agonist,5HT1E ag
CCOC(=O)c1c(NC(=O)c2nn(CC)cc2Br)c(C#N)nn1-c1ccccc1,4,-25,-2,18,2,0
O=C(O)C1C2C=CC(C2)C1C(=O)NC1CCS(=O)(=O)C1 (configuration not stated),-6,-23,-1,-4,-1,2
COc1ccc(-c2noc(CSc3nnc(CCc4ccccc4)n3-c3ccccc3)n2)cc1OC,43*,3,-1,7,4,0
NC(=O)CSc1nc(-c2ccccc2Cl)ns1,-8,-16,-1,3,-1,0
O=C(c1ccccc1)c1ccc(OCC(O)CN2CCCCC2)cc1 (configuration not stated),0,x,0,-2,-3,0
CCOC(=O)CSc1nc2c(sc(=S)n2Cc2ccco2)c(=O)n1-c1ccc(F)cc1,50*,x,x,11,0,0
COc1cc2c(cc1OC)C1Cc3ccc(OC)c(OC)c3CN1CC2 (configuration not stated),51*,2,-1,2,-1,8
CCOC(=O)c1cc2sc(C)cc2n1C(C)C(=O)OCC (configuration not stated),9,19,-1,0,-1,0
Oc1ccc2ccccc2c1CN1CCN(c2ccccc2F)CC1,1,7,0,-11,3,14*
CCSc1nc(N2CCOCC2)c2c(c1C#N)CCCC2,-15,54,4.7*,4,8,1
CC(C)OP(C)(=O)CN1CCN(CP(C)(=O)OC(C)C)CC1 (configuration not stated),-16,-20,0,-4,0,0
CCCn1c(=O)c2ccccc2n2c(SCc3c(C(=O)OCC)oc4ccccc34)nnc12,24,-48,13*,1,-2,0
Cc1nnc(SCC(=O)N2c3ccccc3Sc3ccccc32)n1N,4,-5,2,-7,-3,0
COc1ccc(C(c2nnnn2C2CCCCC2)N2CCN(c3ccccc3)CC2)cc1 (configuration not stated),52*,13,-2,3,-1,0
CCCc1cc(N2CCCC(C(=O)NCC)C2)n2ncnc2n1 (configuration not stated),-10,-3,0,3,-4,0
CN=c1sc2ccccc2n1CC(O)COCc1ccco1 (configuration not stated),x,2,0,-16,0,36*
COc1cccc(NC(=O)CSc2nc3c(c(-c4ccco4)c2C#N)CCCC3)c1,1,13,0,0,-5,-1
OCCCc1nc2n(n1)C(c1ccccc1)C=C(c1ccccc1)N2 (configuration not stated),0,-7,0,30*,-2,0
O=c1oc2c(CN3CCCCCC3)c(O)ccc2cc1-c1nc2ccccc2[nH]1,15,26,0,30*,-1,1
